Activity calls are given as the source filed them. The calls are words filed in the database; no cut-off is given here.
How the values were obtained:
[1] = Half life in Sprague-Dawley rat at 2.5 mg/kg, iv; format: ADME, organism-based; parameters: dose 2.5 mg/kg, route intravenous; conditions: in vivo
Method in brief: (§1)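 Pharmacokinetics with single dosing at 2.5 mg/kg iv or 5.0 mg/kg po. Vehicles were acidified saline or acidified saline/PEG400. Half-life and oral availability were determined.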

[2] = system: T-24; assay: Induction of histone H4 acetylation in human T24 cells after 16 hrs by immunoblot relative to MS-275; format: functional, cell-based; conditions: T-24, 16 h
Method in brief: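 T24 cells exposed to 0, 1, 5 and 25 µM for 16 h, then harvested. Histones acid-extracted, run on SDS–PAGE and immunoblotted with antibodies to H4 and to acetylated H4. Relative effective concentration expressed against MS-275 at 1 µM.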

[3] = system: HCT-116; assay: Antitumor activity against HCT116 xenografted nude mouse assessed as tumor growth inhibition at 40 mg/kg, ip after 14 days; format: functional, Homo sapiens; conditions: HCT-116, ip, 336 h, route intraperitoneal
Method in brief: (§2)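 Human tumour xenografts (A549 non-small cell lung, DU145 prostate, HCT116 colon) grown in nude mice, 6 animals per group. Dosing once daily for 14 days, intraperitoneal or oral. Read-out is % tumour growth inhibition versus vehicle-treated control animals.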

[4] = Oral bioavailability in Sprague-Dawley rat at 5.0 mg/kg, po; format: ADME, organism-based; conditions: in vivo; method in brief: as §1
[5] = system: T-24; assay: Induction of p21WAF1/Cip1 expression in human T24 cells […] after 16 hrs by Western blot analysis relative to MS-275; format: functional, cell-based; conditions: T-24, 16 h
Method in brief: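 T24 cells exposed to 0, 1, 5 and 25 µM or DMSO alone for 16 h. Whole-cell lysates analysed by Western blot with p21WAF1/Cip1 antibody. Relative effective concentration expressed against MS-275 at 1 µM.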

[6] = system: A549; assay: Antitumor activity against A549 xenografted nude mouse assessed as tumor growth inhibition at 80 mg/kg, po after 14 days; format: functional, Homo sapiens; conditions: A549, 336 h; method in brief: as §2
[7] = system: HCT-116; assay: Cell cycle arrest in HCT116 cells by accumulation at G2/M phase; format: functional, cell-based; conditions: Homo sapiens
[8] = system: HCT-116; assay: Apoptosis in human HCT116 cells; format: functional, cell-based
[9] = system: HMEC; assay: Antiproliferative activity against human HMEC cells by MTT assay; format: cell-based
Method in brief: (§3)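 MTT read-out of cell proliferation/cytotoxicity in human colon cancer HCT116 cells and in normal human mammary epithelial cells (HMEC); IC50 derived.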

[10] = molecular target: Histone deacetylase 1 (Homo sapiens, UniProt Q13547); assay: Inhibition of human recombinant HDAC1 expressed in insect Sf9 cells
Histone deacetylase 1, sequence (Q13547 whole entry): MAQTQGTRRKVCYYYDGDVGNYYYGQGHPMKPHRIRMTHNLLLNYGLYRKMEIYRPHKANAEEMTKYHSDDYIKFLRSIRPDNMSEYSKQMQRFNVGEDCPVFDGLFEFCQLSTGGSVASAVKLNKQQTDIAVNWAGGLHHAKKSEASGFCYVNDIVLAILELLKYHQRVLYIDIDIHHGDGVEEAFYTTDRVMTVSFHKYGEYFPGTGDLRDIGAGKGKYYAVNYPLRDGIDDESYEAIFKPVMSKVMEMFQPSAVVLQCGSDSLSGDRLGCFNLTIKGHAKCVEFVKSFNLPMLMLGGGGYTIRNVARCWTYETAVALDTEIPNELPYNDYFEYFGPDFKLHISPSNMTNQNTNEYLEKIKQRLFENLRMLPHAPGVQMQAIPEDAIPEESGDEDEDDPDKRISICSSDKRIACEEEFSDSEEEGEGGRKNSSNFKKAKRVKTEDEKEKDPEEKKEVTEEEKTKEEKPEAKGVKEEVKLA
Method in brief: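 FLAG-tagged recombinant HDAC1 expressed in Sf9 cells, purified by anti-FLAG affinity resin and size-exclusion chromatography. Substrate BocLys(acetyl)AMC. Deacetylated product detected fluorometrically after trypsin release of AMC (excitation 360 nm). IC50 determined.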

[11] = system: DU-145; assay: Antitumor activity against DU145 xenografted nude mouse assessed as tumor growth inhibition at 80 mg/kg, po after 14 days; format: functional, Homo sapiens; conditions: DU-145, 336 h; method in brief: as §2
[12] = system: HCT-116; assay: Antiproliferative activity against human HCT116 cells by MTT assay; format: functional, cell-based; method in brief: as §3
[13] = system: HCT-116; assay: Antitumor activity against HCT116 xenografted nude mouse assessed as tumor growth inhibition at 20 mg/kg, ip after 14 days; format: functional, Homo sapiens; conditions: HCT-116, ip, 336 h, route intraperitoneal; method in brief: as §2

SMILES	half-life [1]	EC50 [2]	bioavailability [4]	EC50 [5]	IC50 [10]	IC50 [12]	inhibition in vivo at 40 mg/kg [3]	inhibition in vivo at 80 mg/kg [6]	Activity [7]	Activity [8]	IC50 [9]	inhibition in vivo at 80 mg/kg [11]	inhibition in vivo at 20 mg/kg [13]
CCn1c(=O)n(Cc2ccc(C(=O)Nc3ccccc3N)cc2)c(=O)c2sccc21	72 min	1000 nM	64%	3000 nM	300 nM	800 nM			Active	Active	> 50 µM		
Nc1ccccc1NC(=O)c1ccc(CC2COc3ccccc3C2)cc1 (configuration not stated)		3000 nM		3000 nM	1000 nM	2000 nM			Active	Active	23 µM		
Nc1ccccc1NC(=O)c1ccc(CC2COc3ccccc3C2=O)cc1 (configuration not stated)		2000 nM		1000 nM	90 nM	900 nM			Active	Active	6 µM		
Nc1ccccc1NC(=O)c1ccc(Cn2c(=O)c3ccccc3n(CCN3CCOCC3)c2=O)cc1		3000 nM		5000 nM	400 nM	1000 nM			Active	Active	> 25 µM		
Nc1ccccc1NC(=O)c1ccc(CN2C(=O)c3ccccc3C2=O)cc1		5000 nM		3000 nM	200 nM	5000 nM			Active	Active	> 50 µM		
Nc1ccccc1NC(=O)c1ccc(CN2Cc3ccccc3C2=O)cc1	36 min	1000 nM	34%	2000 nM	100 nM	500 nM			Active	Active	37 µM		
Nc1ccccc1NC(=O)c1ccc(Cc2coc3ccccc3c2=O)cc1		1000 nM		1000 nM	30 nM	300 nM			Active	Active	9 µM		
Cc1nc2ccccc2c(=O)n1Cc1ccc(C(=O)Nc2ccccc2N)cc1	54 min	1000 nM	16%	2000 nM	80 nM	600 nM			Active	Active	> 50 µM		
CN(C)CCn1c(=O)n(Cc2ccc(C(=O)Nc3ccccc3N)cc2)c(=O)c2ccccc21	126 min	1000 nM	38%	1000 nM	300 nM	1000 nM			Active	Active	> 25 µM		
Nc1ccccc1NC(=O)c1ccc(Cn2c(=O)oc3ccccc3c2=O)cc1		1000 nM		2000 nM	100 nM	300 nM			Active	Active	21 µM		
Nc1ccccc1NC(=O)c1ccc(Cn2c(=O)[nH]c3ccccc3c2=O)cc1		1000 nM		2000 nM	60 nM	800 nM	59%		Active	Active	18 µM		51%
Nc1ccccc1NC(=O)c1ccc(Cn2cnc3ccsc3c2=O)cc1	84 min	1000 nM	47%	1000 nM	200 nM	700 nM		42%	Active	Active	> 50 µM	45%	

More lines, main results first:

half-life [1]	EC50 [2]	bioavailability [4]	EC50 [5]	IC50 [10]	IC50 [12]	SMILES	inhibition in vivo at 40 mg/kg [3]	inhibition in vivo at 80 mg/kg [6]	Activity [7]	Activity [8]	IC50 [9]	inhibition in vivo at 80 mg/kg [11]	inhibition in vivo at 20 mg/kg [13]
78 min	1000 nM	47%	1000 nM	60 nM	400 nM	Nc1ccccc1NC(=O)c1ccc(Cn2c(=O)[nH]c3ccsc3c2=O)cc1	61%	55%	Active	Active	29 µM	67%	
	1000 nM		1000 nM	100 nM	700 nM	Cn1c(=O)n(Cc2ccc(C(=O)Nc3ccccc3N)cc2)c(=O)c2ccccc21			Active	Active	> 42 µM		
	1000 nM		3000 nM	100 nM	800 nM	COc1ccc(Cn2c(=O)n(Cc3ccc(C(=O)Nc4ccccc4N)cc3)c(=O)c3ccccc32)cc1			Active	Active	> 25 µM		
	1000 nM		600 nM	200 nM	400 nM	CCn1c(=O)n(Cc2ccc(C(=O)Nc3ccccc3N)cc2)c(=O)c2ccccc21			Active	Active	25 µM		
	1000 nM		1000 nM	200 nM	600 nM	Nc1ccccc1NC(=O)c1ccc(Cn2nnc3ccccc3c2=O)cc1			Active	Active	17 µM		
	< 1000 nM		1000 nM	100 nM	400 nM	Nc1ccccc1NC(=O)c1ccc(Cn2cnc3ccccc3c2=O)cc1			Active	Active	28 µM		
	< 1000 nM		2000 nM	100 nM	600 nM	Nc1ccccc1NC(=O)c1ccc(CC2Cc3ccccc3C2=O)cc1 (configuration not stated)			Active	Active	8 µM		
